≈ marks a conversion by molar mass, not a printed value.
Assays:
Type in all cases: functional
Mycobacterium kansasii [1] = assay: Antimycobacterial activity against Mycobacterium kansasii CNCTC My 235/80 after 21 days by microdilution method; conditions: CNCTC My 235/80, 504 h
Procedure, shortened: (§1)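 Strains from the Czech National Collection of Type Cultures, tested by dilution micromethod in Šula semisynthetic medium. Incubated at 37 °C and read at 14 and 21 days. MIC is the lowest concentration inhibiting growth.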

Mycobacterium kansasii [2] = assay: Antimycobacterial activity against Mycobacterium kansasii CNCTC My 235/80 after 14 days by microdilution method; conditions: CNCTC My 235/80, 336 h; procedure, shortened: as §1
[3] = test system: Mycobacterium tuberculosis; assay: Antimycobacterial activity against Mycobacterium tuberculosis CNCTC My 331/88 after 14 days by microdilution method; conditions: CNCTC My 331/88, 336 h; procedure, shortened: as §1
Mycobacterium avium [4] = assay: Antimycobacterial activity against Mycobacterium avium CNCTC My 330/88 after 14 days by microdilution method; conditions: CNCTC My 330/88, 336 h; procedure, shortened: as §1
Mycobacterium kansasii [5] = assay: Antimycobacterial activity against Mycobacterium kansasii 6509/96 after 14 days by microdilution method; conditions: 6509/96, 336 h
Procedure, shortened: (§2)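 Clinical isolate that, unlike the standard strain, is not isoniazid-resistant. Tested by dilution micromethod in Šula semisynthetic medium, with compounds added in DMSO at final 1000 down to 0.25 µmol/L in twofold steps. Löwenstein-Jensen plate used as inoculum sterility and growth control. Incubated at 37 °C and read at 14 and 21 days. MIC is the lowest concentration inhibiting growth.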

Mycobacterium avium [6] = assay: Antimycobacterial activity against Mycobacterium avium CNCTC My 330/88 after 21 days by microdilution method; conditions: CNCTC My 330/88, 504 h; procedure, shortened: as §1
[7] = test system: Mycobacterium tuberculosis; assay: Antimycobacterial activity against Mycobacterium tuberculosis CNCTC My 331/88 after 21 days by microdilution method; conditions: CNCTC My 331/88, 504 h; procedure, shortened: as §1
Mycobacterium kansasii [8] = assay: Antimycobacterial activity against Mycobacterium kansasii 6509/96 after 21 days by microdilution method; conditions: 6509/96, 504 h; procedure, shortened: as §2

SMILES: CC(C)(C)c1ccc(-n2c(=O)oc3ccc(Cl)cc3c2=O)cc1
- MIC (Mycobacterium kansasii [1]): 16 µM (≈ 5.28 µg/mL)
- MIC (Mycobacterium kansasii [2]): 8 µM (≈ 2.64 µg/mL)
- MIC [3]: 8 µM (≈ 2.64 µg/mL)
- MIC (Mycobacterium avium [4]): 16 µM (≈ 5.28 µg/mL)
- MIC (Mycobacterium kansasii [5]): 8 µM (≈ 2.64 µg/mL)
- MIC (Mycobacterium avium [6]): 32 µM (≈ 10.6 µg/mL)
- MIC [7]: 16 µM (≈ 5.28 µg/mL)
- MIC (Mycobacterium kansasii [8]): 8 µM (≈ 2.64 µg/mL)

SMILES: CC(C)(C)c1ccc(-n2c(=O)oc3ccc(F)cc3c2=O)cc1
- MIC (Mycobacterium kansasii [1]): 16 µM (≈ 5.01 µg/mL)
- MIC (Mycobacterium kansasii [2]): 16 µM (≈ 5.01 µg/mL)
- MIC [3]: 16 µM (≈ 5.01 µg/mL)
- MIC (Mycobacterium avium [4]): 16 µM (≈ 5.01 µg/mL)
- MIC (Mycobacterium kansasii [5]): 8 µM (≈ 2.51 µg/mL)
- MIC (Mycobacterium avium [6]): 16 µM (≈ 5.01 µg/mL)
- MIC [7]: 16 µM (≈ 5.01 µg/mL)
- MIC (Mycobacterium kansasii [8]): 16 µM (≈ 5.01 µg/mL)

SMILES: CCc1ccc(-n2c(=O)oc3ccc(Br)cc3c2=S)cc1
- MIC (Mycobacterium kansasii [1]): 16 µM (≈ 5.8 µg/mL)
- MIC (Mycobacterium kansasii [2]): 8 µM (≈ 2.9 µg/mL)
- MIC [3]: 0.5 µM (≈ 0.181 µg/mL)
- MIC (Mycobacterium avium [4]): 32 µM (≈ 11.6 µg/mL)
- MIC (Mycobacterium kansasii [5]): 4 µM (≈ 1.45 µg/mL)
- MIC (Mycobacterium avium [6]): 32 µM (≈ 11.6 µg/mL)
- MIC [7]: 0.5 µM (≈ 0.181 µg/mL)
- MIC (Mycobacterium kansasii [8]): 8 µM (≈ 2.9 µg/mL)

SMILES: CCc1ccc(-n2c(=O)oc3ccc(Cl)cc3c2=S)cc1
- MIC (Mycobacterium kansasii [1]): 8 µM (≈ 2.54 µg/mL)
- MIC (Mycobacterium kansasii [2]): 8 µM (≈ 2.54 µg/mL)
- MIC [3]: 0.5 µM (≈ 0.159 µg/mL)
- MIC (Mycobacterium avium [4]): 16 µM (≈ 5.08 µg/mL)
- MIC (Mycobacterium kansasii [5]): 4 µM (≈ 1.27 µg/mL)
- MIC (Mycobacterium avium [6]): 16 µM (≈ 5.08 µg/mL)
- MIC [7]: 0.5 µM (≈ 0.159 µg/mL)
- MIC (Mycobacterium kansasii [8]): 4 µM (≈ 1.27 µg/mL)

SMILES: CCc1ccc(-n2c(=O)oc3cc(Cl)ccc3c2=S)cc1
- MIC (Mycobacterium kansasii [1]): 8 µM (≈ 2.54 µg/mL)
- MIC (Mycobacterium kansasii [2]): 8 µM (≈ 2.54 µg/mL)
- MIC [3]: 0.5 µM (≈ 0.159 µg/mL)
- MIC (Mycobacterium avium [4]): 8 µM (≈ 2.54 µg/mL)
- MIC (Mycobacterium kansasii [5]): 8 µM (≈ 2.54 µg/mL)
- MIC (Mycobacterium avium [6]): 8 µM (≈ 2.54 µg/mL)
- MIC [7]: 0.5 µM (≈ 0.159 µg/mL)
- MIC (Mycobacterium kansasii [8]): 8 µM (≈ 2.54 µg/mL)

SMILES: CC(C)c1ccc(-n2c(=O)oc3ccc(Br)cc3c2=S)cc1
- MIC (Mycobacterium kansasii [1]): 62.5 µM (≈ 23.5 µg/mL)
- MIC (Mycobacterium kansasii [2]): 32 µM (≈ 12 µg/mL)
- MIC [3]: 0.25 µM (≈ 0.0941 µg/mL)
- MIC (Mycobacterium avium [4]): 4 µM (≈ 1.51 µg/mL)
- MIC (Mycobacterium kansasii [5]): 4 µM (≈ 1.51 µg/mL)
- MIC (Mycobacterium avium [6]): 8 µM (≈ 3.01 µg/mL)
- MIC [7]: 0.5 µM (≈ 0.188 µg/mL)
- MIC (Mycobacterium kansasii [8]): 8 µM (≈ 3.01 µg/mL)

SMILES: CC(C)c1ccc(-n2c(=O)oc3ccc(Cl)cc3c2=S)cc1
- MIC (Mycobacterium kansasii [1]): 16 µM (≈ 5.31 µg/mL)
- MIC (Mycobacterium kansasii [2]): 8 µM (≈ 2.65 µg/mL)
- MIC [3]: 0.5 µM (≈ 0.166 µg/mL)
- MIC (Mycobacterium avium [4]): 32 µM (≈ 10.6 µg/mL)
- MIC (Mycobacterium kansasii [5]): 1 µM (≈ 0.332 µg/mL)
- MIC (Mycobacterium avium [6]): 125 µM (≈ 41.5 µg/mL)
- MIC [7]: 1 µM (≈ 0.332 µg/mL)
- MIC (Mycobacterium kansasii [8]): 2 µM (≈ 0.664 µg/mL)

SMILES: CC(C)c1ccc(-n2c(=O)oc3ccc(F)cc3c2=S)cc1
- MIC (Mycobacterium kansasii [1]): 4 µM (≈ 1.26 µg/mL)
- MIC (Mycobacterium kansasii [2]): 2 µM (≈ 0.631 µg/mL)
- MIC [3]: 0.25 µM (≈ 0.0788 µg/mL)
- MIC (Mycobacterium avium [4]): 0.5 µM (≈ 0.158 µg/mL)
- MIC (Mycobacterium kansasii [5]): 4 µM (≈ 1.26 µg/mL)
- MIC (Mycobacterium avium [6]): 1 µM (≈ 0.315 µg/mL)
- MIC [7]: 0.5 µM (≈ 0.158 µg/mL)
- MIC (Mycobacterium kansasii [8]): 4 µM (≈ 1.26 µg/mL)

SMILES: Cc1ccc2c(=S)n(-c3ccc(C(C)C)cc3)c(=O)oc2c1
- MIC (Mycobacterium kansasii [1]): 4 µM (≈ 1.25 µg/mL)
- MIC (Mycobacterium kansasii [2]): 2 µM (≈ 0.623 µg/mL)
- MIC [3]: 0.25 µM (≈ 0.0779 µg/mL)
- MIC (Mycobacterium avium [4]): 0.5 µM (≈ 0.156 µg/mL)
- MIC (Mycobacterium kansasii [5]): 1 µM (≈ 0.311 µg/mL)
- MIC (Mycobacterium avium [6]): 1 µM (≈ 0.311 µg/mL)
- MIC [7]: 0.5 µM (≈ 0.156 µg/mL)
- MIC (Mycobacterium kansasii [8]): 2 µM (≈ 0.623 µg/mL)

SMILES: CCC(C)c1ccc(-n2c(=O)oc3ccc(Br)cc3c2=S)cc1 (stereo not given)
- MIC (Mycobacterium kansasii [1]): 8 µM (≈ 3.12 µg/mL)
- MIC (Mycobacterium kansasii [2]): 4 µM (≈ 1.56 µg/mL)
- MIC [3]: 0.25 µM (≈ 0.0976 µg/mL)
- MIC (Mycobacterium avium [4]): 16 µM (≈ 6.24 µg/mL)
- MIC (Mycobacterium kansasii [5]): 2 µM (≈ 0.781 µg/mL)
- MIC (Mycobacterium avium [6]): 32 µM (≈ 12.5 µg/mL)
- MIC [7]: 0.5 µM (≈ 0.195 µg/mL)
- MIC (Mycobacterium kansasii [8]): 4 µM (≈ 1.56 µg/mL)

SMILES: CCC(C)c1ccc(-n2c(=O)oc3ccc(F)cc3c2=S)cc1 (stereo not given)
- MIC (Mycobacterium kansasii [1]): 4 µM (≈ 1.32 µg/mL)
- MIC (Mycobacterium kansasii [2]): 4 µM (≈ 1.32 µg/mL)
- MIC [3]: 0.25 µM (≈ 0.0823 µg/mL)
- MIC (Mycobacterium avium [4]): 1 µM (≈ 0.329 µg/mL)
- MIC (Mycobacterium kansasii [5]): 2 µM (≈ 0.659 µg/mL)
- MIC (Mycobacterium avium [6]): 1 µM (≈ 0.329 µg/mL)
- MIC [7]: 0.5 µM (≈ 0.165 µg/mL)
- MIC (Mycobacterium kansasii [8]): 4 µM (≈ 1.32 µg/mL)

SMILES: CCC(C)c1ccc(-n2c(=O)oc3cc(C)ccc3c2=S)cc1 (stereo not given)
- MIC (Mycobacterium kansasii [1]): 2 µM (≈ 0.651 µg/mL)
- MIC (Mycobacterium kansasii [2]): 1 µM (≈ 0.325 µg/mL)
- MIC [3]: 0.25 µM (≈ 0.0814 µg/mL)
- MIC (Mycobacterium avium [4]): 0.5 µM (≈ 0.163 µg/mL)
- MIC (Mycobacterium kansasii [5]): 0.5 µM (≈ 0.163 µg/mL)
- MIC (Mycobacterium avium [6]): 0.5 µM (≈ 0.163 µg/mL)
- MIC [7]: 0.5 µM (≈ 0.163 µg/mL)
- MIC (Mycobacterium kansasii [8]): 1 µM (≈ 0.325 µg/mL)

SMILES: CC(C)(C)c1ccc(-n2c(=O)oc3ccc(Cl)cc3c2=S)cc1
- MIC (Mycobacterium kansasii [1]): 8 µM (≈ 2.77 µg/mL)
- MIC (Mycobacterium kansasii [2]): 8 µM (≈ 2.77 µg/mL)
- MIC [3]: 0.25 µM (≈ 0.0865 µg/mL)
- MIC (Mycobacterium avium [4]): 1 µM (≈ 0.346 µg/mL)
- MIC (Mycobacterium kansasii [5]): 4 µM (≈ 1.38 µg/mL)
- MIC (Mycobacterium avium [6]): 2 µM (≈ 0.692 µg/mL)
- MIC [7]: 0.5 µM (≈ 0.173 µg/mL)
- MIC (Mycobacterium kansasii [8]): 8 µM (≈ 2.77 µg/mL)

SMILES: CC(C)(C)c1ccc(-n2c(=O)oc3ccc(F)cc3c2=S)cc1
- MIC (Mycobacterium kansasii [1]): 8 µM (≈ 2.64 µg/mL)
- MIC (Mycobacterium kansasii [2]): 4 µM (≈ 1.32 µg/mL)
- MIC [3]: 0.25 µM (≈ 0.0823 µg/mL)
- MIC (Mycobacterium avium [4]): 0.5 µM (≈ 0.165 µg/mL)
- MIC (Mycobacterium kansasii [5]): 8 µM (≈ 2.64 µg/mL)
- MIC (Mycobacterium avium [6]): 1 µM (≈ 0.329 µg/mL)
- MIC [7]: 0.5 µM (≈ 0.165 µg/mL)
- MIC (Mycobacterium kansasii [8]): 8 µM (≈ 2.64 µg/mL)

SMILES: Cc1ccc2c(=S)n(-c3ccc(C(C)(C)C)cc3)c(=O)oc2c1
- MIC (Mycobacterium kansasii [1]): 2 µM (≈ 0.651 µg/mL)
- MIC (Mycobacterium kansasii [2]): 2 µM (≈ 0.651 µg/mL)
- MIC [3]: 0.25 µM (≈ 0.0814 µg/mL)
- MIC (Mycobacterium avium [4]): 0.25 µM (≈ 0.0814 µg/mL)
- MIC (Mycobacterium kansasii [5]): 1 µM (≈ 0.325 µg/mL)
- MIC (Mycobacterium avium [6]): 0.5 µM (≈ 0.163 µg/mL)
- MIC [7]: 0.5 µM (≈ 0.163 µg/mL)
- MIC (Mycobacterium kansasii [8]): 1 µM (≈ 0.325 µg/mL)

— ChEMBL document CHEMBL1287747, “Highly active antimycobacterial derivatives of benzoxazine” (2010)
